Hits are enriched below; roughly 2.3% of the tested compounds scored in any of these assays.
MEKK2 WT-MEK5 – raises or lowers MEK5 binding to wildtype human MEKK2 PB1 domain. Q9Y2U5. bead flow cytometry, Alexa488-MEK5 binding to MEKK2 WT; actives lie on both sides. binding response (% of control), % at 10 µM. hit rate 1.1% among 290,000. AID 1531; in the data active = binding response below about 67% or above about 130%
MEKK3 PB1 HTS – raises or lowers MEK5 binding to the human MEKK3 PB1 domain; binding response (% of control), % at 10 µM; hit rate 1.4% among 290,000; bead-based flow cytometry, Alexa488-MEK5 binding to MEKK3; actives lie on both sides; 0 = blocked by unlabeled MEK5, 100 = vehicle; AID 1529;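 active = binding response more than 3 SD above or below the average of its plate-row segment, actives on both sides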;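 also: Alexa488 bead fluorescence after subtracting the streptavidin-only scavenger bead signal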
Target sequence (Q99759 whole entry, looked up, the tested form may be a part): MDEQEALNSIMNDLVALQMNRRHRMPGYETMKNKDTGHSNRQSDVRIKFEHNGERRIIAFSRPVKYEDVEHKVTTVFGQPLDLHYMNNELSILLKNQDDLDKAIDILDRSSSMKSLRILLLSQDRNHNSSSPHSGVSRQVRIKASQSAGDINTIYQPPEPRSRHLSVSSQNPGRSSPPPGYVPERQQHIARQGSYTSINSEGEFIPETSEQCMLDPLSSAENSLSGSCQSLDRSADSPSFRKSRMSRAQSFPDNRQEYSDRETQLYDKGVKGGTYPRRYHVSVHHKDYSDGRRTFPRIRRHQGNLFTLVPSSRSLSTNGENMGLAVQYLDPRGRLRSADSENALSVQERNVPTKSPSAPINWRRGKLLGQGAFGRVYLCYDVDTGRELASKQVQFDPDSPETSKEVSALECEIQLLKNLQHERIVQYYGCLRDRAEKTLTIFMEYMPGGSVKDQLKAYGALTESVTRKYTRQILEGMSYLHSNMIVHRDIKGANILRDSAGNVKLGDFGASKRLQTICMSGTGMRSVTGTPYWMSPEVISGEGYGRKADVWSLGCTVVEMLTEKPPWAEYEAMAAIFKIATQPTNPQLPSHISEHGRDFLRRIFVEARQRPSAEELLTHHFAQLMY
MEKK2 mut-MEK5 – signal of MEK5 binding to mutant human MEKK2 PB1 domain | bead flow cytometry, Alexa488-MEK5 binding to MEKK2 mutant | percent response, % at 10 µM | hit rate 0.35% among 290,000; in the data active = percent response above about 24%, passing the limit was not always enough
Arrestin-AP2 inh – human beta-arrestin and AP2 interaction inhibition. FITC-arrestin peptide / GST-AP2 beads, flow cytometry; AP2 beta2 appendage carries R879A mutation. inhibition, % at 10 µM. hit rate 0.31% among 340,000. AID 504490;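 active = inhibition above a set limit, near 3 SD of compounds lacking own fluorescence, cut at about 54% in these data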
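Material – AP2 appendage R879A on GSH beads · Buffer or medium – PBS with 0.05% Tween 20 and 0.1% BSA · Probe or stimulus – fluorescein-tagged arrestin peptide at 50 nM final · Incubation – compound with beads 12 min RT, then probe 1 h RT · Detection – high-throughput flow cytometry of beads, ex 488, em 535 nm · Evaluation – percent response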
MEKK2wt confirm – raises or lowers MEK5 binding to wildtype human MEKK2, retest. shares compounds with MEKK3 PB1 HTS. bead flow cytometry, Alexa488-MEK5 binding to MEKK2 WT; actives lie on both sides. binding response (% of control), % at 10 µM. hit rate 2.4% among 5,900. AID 1892; in the data active = binding response below about 16% or above about 210%; inactive = in between
MEKK2mut-MEK5 – signal of MEK5 binding to mutant human MEKK2, retest; shares compounds with MEKK3 PB1 HTS; AID 1893; percent response, % at 10 µM; hit rate 2% among 5,900; bead flow cytometry, Alexa488-MEK5 binding to MEKK2 mutant; in the data active = percent response mostly above about 71%, no sharp cut-off; inactive = mostly below about 38%;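 also: higher means compound restores mutant binding toward wildtype level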
MEKK3-MEK5 inh – confirmation of inhibitors of MEK5 binding to human MEKK3 | binding response (% of control), % at 10 µM | hit rate 1.8% among 5,900 | shares compounds with MEKK3 PB1 HTS | AID 1894 | bead flow cytometry, Alexa488-MEK5 binding to MEKK3; stronger effect = lower value;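 active = binding response below 72% of control, or above a set upper limit, though filed actives all read lower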
Each line names hits and unclear results; the compound was inactive in the other large screens (follow-up assays come after a bar, where shown); ! = a repeat was not active; [ ] = remark or other dose.

COc1cc(-n2c(=O)c3ccccc3n(Cc3ccccc3)c2=O)cc(OC)c1OC	MEKK3 PB1 HTS 134.0 | MEKK2wt confirm inactive | MEKK2mut-MEK5 inactive | MEKK3-MEK5 inh inactive
Cc1ccc(C(=O)n2nnc3ccccc32)cc1	none (no result: Arrestin-AP2 inh)
O=C(OCc1ccccc1)N(CCCCN(CCCNCc1ccccc1)C(=O)OCc1ccccc1)CCCNCc1ccccc1	none (no result: MEKK2 WT-MEK5, MEKK3 PB1 HTS, MEKK2 mut-MEK5)
COc1ccc(-n2cccc2/C=C2/NC(=O)N(c3cccc(Cl)c3)C2=O)cc1	MEKK3 PB1 HTS 130.0 | MEKK2wt confirm inactive | MEKK2mut-MEK5 inactive | MEKK3-MEK5 inh inactive
O=C(CN1CCCCCC1)N/N=C/c1cccc(Cl)c1Cl	none
Cn1c(COc2ccccc2O)[n+](C)c2ccccc21	none
Cc1ccc(N(C(=O)C2CCCC2)C2C=CS(=O)(=O)C2)cc1 (configuration not stated)	none
Cc1nn(C)c(Cl)c1/C=N/OC(=O)c1ccccc1	none
CCCN(C(=O)COC(=O)c1nc2nc(C)cc(C)n2n1)C1CCS(=O)(=O)C1 (configuration not stated)	none (no result: MEKK2 WT-MEK5, MEKK3 PB1 HTS, MEKK2 mut-MEK5)
O=C(C1=C(Nc2ccccc2)c2ccccc2S(=O)(=O)N1)c1ccccc1	MEKK3 PB1 HTS 64[inhibitor] | MEKK2wt confirm inactive | MEKK2mut-MEK5 inactive | MEKK3-MEK5 inh inactive
S=C(NCc1ccc(Cl)cc1)NN1CCOCC1	none
CCc1ccc(NC(=O)CNC(=O)[C@@H]2Cc3ccccc3CN2C(=O)OC(C)(C)C)cc1	none
CCOc1ccc(CCNC(=O)C2CCC(=O)N2CCc2ccccc2)cc1OCC (configuration not stated)	MEKK2 WT-MEK5 -1.0[inhibitor], MEKK3 PB1 HTS 2.0[inhibitor] | MEKK2wt confirm inactive | MEKK2mut-MEK5 inactive | MEKK3-MEK5 inh inactive
COc1cccc(C(=O)NCCCN2CCN(CCCNC(=O)c3cccc(OC)c3)CC2)c1	MEKK3 PB1 HTS 128.0 | MEKK2wt confirm inactive | MEKK2mut-MEK5 inactive | MEKK3-MEK5 inh inactive
Cc1cccc(CN2C(=O)N/C(=C/c3cc(C)n(-c4ccccn4)c3C)C2=O)c1	none
O=[N+]([O-])c1cccc(/C(=N/N=C/c2ccccc2Br)C23CN4CN(CN(C4)C2)C3)c1	none
N#C/C(=C\c1cc2ccccc2nc1N1CCOCC1)C(=O)Nc1ccc(N2CCOCC2)cc1	MEKK3 PB1 HTS 146 | MEKK2wt confirm inactive | MEKK2mut-MEK5 inactive | MEKK3-MEK5 inh inactive
C#CCOCCOCCOCCNc1nc(N2CCN(C(=O)[C@H](CCCCN)n3cc([C@@H](N)C(C)CC)nn3)CC2)nc(N2CCN(C(=O)[C@H](CCCCN)n3cc([C@@H](N)CC(C)C)nn3)CC2)n1 (some centres not stated)	MEKK2 WT-MEK5 180, MEKK2 mut-MEK5 60 | MEKK2wt confirm inactive | MEKK2mut-MEK5 inactive | MEKK3-MEK5 inh inactive
CCN(CC)CCNC(=O)c1ccc(NC(=O)c2cn(-c3ccccc3)nc2-c2cccs2)cc1	MEKK2 WT-MEK5 212 | MEKK2wt confirm 212 | MEKK2mut-MEK5 inactive | MEKK3-MEK5 inh inactive
CC(C)(C)c1nnc(NC(=O)Cc2ccccc2[N+](=O)[O-])s1	none
Cc1c2cc(O)c(=O)cc-2oc2cc(O)c(O)cc12	MEKK2 WT-MEK5 25![inhibitor], MEKK3 PB1 HTS 54![inhibitor] | MEKK2wt confirm inactive | MEKK2mut-MEK5 inactive | MEKK3-MEK5 inh 64
Cn1cc(S(=O)(=O)N2CCN(c3cccc(Cl)c3)CC2)c(=O)n(C)c1=O	MEKK3 PB1 HTS 129 | MEKK2wt confirm inactive | MEKK2mut-MEK5 inactive | MEKK3-MEK5 inh inactive
O=CN1CCN(C(C(=O)NC2CCCCC2)c2cc3c(cc2[N+](=O)[O-])OCO3)CC1 (configuration not stated)	none
Clc1cccc(CNCCNCc2cccc(Cl)c2)c1	MEKK2 WT-MEK5 187.0 | MEKK2wt confirm inactive | MEKK2mut-MEK5 inactive | MEKK3-MEK5 inh inactive
CSc1nc(-c2ccccc2)nn1C(=O)c1ccco1	MEKK2 WT-MEK5 1.0[inhibitor], MEKK3 PB1 HTS 1.0[inhibitor] | MEKK2wt confirm inactive | MEKK2mut-MEK5 inactive | MEKK3-MEK5 inh inactive
COc1cc(/C=N/N=C(N)N)ccc1OCc1ccccc1Cl	MEKK2 WT-MEK5 229.0 | MEKK2wt confirm inactive | MEKK2mut-MEK5 inactive | MEKK3-MEK5 inh inactive
COc1ccc(/C(N)=N/OC(=O)Cc2cccs2)cc1	none
COc1ccc2nc(NC(=O)CN(C)S(=O)(=O)c3cccs3)sc2c1	MEKK2 WT-MEK5 -7.0[inhibitor], MEKK3 PB1 HTS 1.0[inhibitor] | MEKK2wt confirm inactive | MEKK2mut-MEK5 inactive | MEKK3-MEK5 inh inactive
Nc1c(Br)cc2c([nH]c(=O)c3ccccc32)c1Br	none (no result: MEKK2 WT-MEK5, MEKK3 PB1 HTS, MEKK2 mut-MEK5)
